# In ChEMBL document CHEMBL1144360, “Phenazine 5,10-dioxide derivatives as hypoxic selective cytotoxins” (2005):
# Values joined by “and” are separate entries in the source; they are usually repeats but may differ in a detail not shown here. Identical values can stand only once.
# What was measured:
# Format in all cases: functional, Cricetulus griseus
# Cricetinae gen. sp. [1] = test: In vitro survival fraction of V79 cells after 2 hours upon treatment with compound in air at 10 uM; set-up: unit: %
# How it was run: (§1)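 Clonogenic assay on V79 suspension cultures gassed with air (aerobic) or nitrogen (hypoxia), exposed to compound for 2 h. Colony survival expressed as survival fraction relative to untreated control under the same gas condition. Assays run in duplicate with at least three repetitions; reported value is the mean of two separate experiments.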
# Cricetinae gen. sp. [2] = test: In vitro survival fraction of V79 cells after 2 hours upon treatment with compound in air at 20 uM; set-up: unit: %; how it was run: as §1
# Cricetinae gen. sp. [3] = test: In vitro survival fraction of V79 cells after 2 hours upon treatment with compound under hypoxia at 10 uM; set-up: unit: %; how it was run: as §1
# Cricetinae gen. sp. [4] = test: In vitro survival fraction of V79 cells after 2 hours upon treatment with compound under hypoxia at 20 uM; set-up: unit: %; how it was run: as §1
# Cricetinae gen. sp. [5] = test: In vitro survival fraction of V79 cells after 2 hours upon treatment with compound in air at 5 uM; how it was run: as §1
# Cricetinae gen. sp. [6] = test: In vitro survival fraction of V79 cells after 2 hours upon treatment with compound under hypoxia at 5 uM; how it was run: as §1
smiles,measurement,setting,value
Nc1ccc2c(c1)[n+]([O-])c1ccc(Br)cc1[n+]2[O-],SF,Cricetinae gen. sp. [1],64
same,SF,Cricetinae gen. sp. [2],12
same,SF,Cricetinae gen. sp. [3],3
same,SF,Cricetinae gen. sp. [4],0
[O-][n+]1c2ccc(Br)cc2[n+]([O-])c2ccc(O)cc21,SF,Cricetinae gen. sp. [2],80
same,SF,Cricetinae gen. sp. [4],0
Cc1ccc2nc3cc(O)ccc3nc2c1,SF,Cricetinae gen. sp. [2],100
same,SF,Cricetinae gen. sp. [4],100
Nc1ccc2c(c1)[n+]([O-])c1ccc(Cl)cc1[n+]2[O-],SF,Cricetinae gen. sp. [1],26
same,SF,Cricetinae gen. sp. [2],0
same,SF,Cricetinae gen. sp. [3],3
same,SF,Cricetinae gen. sp. [4],0
[O-][n+]1c2ccc(Cl)cc2[n+]([O-])c2ccc(O)cc21,SF,Cricetinae gen. sp. [2],100
same,SF,Cricetinae gen. sp. [4],100
Oc1ccc2nc3cc(Br)ccc3nc2c1,SF,Cricetinae gen. sp. [2],100
same,SF,Cricetinae gen. sp. [4],100
Nc1ccc2nc3cc(Br)ccc3nc2c1,SF,Cricetinae gen. sp. [2],0
same,SF,Cricetinae gen. sp. [4],0
COc1ccc2c(c1)[n+]([O-])c1ccc(O)cc1[n+]2[O-],SF,Cricetinae gen. sp. [2],100
same,SF,Cricetinae gen. sp. [4],87
Cc1ccc2c(c1)[n+]([O-])c1ccc(O)cc1[n+]2[O-],SF,Cricetinae gen. sp. [2],93
same,SF,Cricetinae gen. sp. [4],100
[O-][n+]1c2ccc(C3OCCO3)cc2[n+]([O-])c2ccc(O)cc21,SF,Cricetinae gen. sp. [5],100
same,SF,Cricetinae gen. sp. [2],100
same,SF,Cricetinae gen. sp. [6],5
same,SF,Cricetinae gen. sp. [4],100
[O-][n+]1c2ccccc2[n+]([O-])c2cc(O)ccc21,SF,Cricetinae gen. sp. [2],100
same,SF,Cricetinae gen. sp. [4],73
Oc1ccc2nc3cc(Cl)ccc3nc2c1,SF,Cricetinae gen. sp. [2],100
same,SF,Cricetinae gen. sp. [4],100
O=Cc1ccc2nc3cc(O)ccc3nc2c1,SF,Cricetinae gen. sp. [2],98
same,SF,Cricetinae gen. sp. [4],100
Nc1ccc2c(c1)[n+]([O-])c1ccc(C3OCCO3)cc1[n+]2[O-],SF,Cricetinae gen. sp. [5],100
same,SF,Cricetinae gen. sp. [1],86
same,SF,Cricetinae gen. sp. [2],14
same,SF,Cricetinae gen. sp. [6],36
same,SF,Cricetinae gen. sp. [3],1
same,SF,Cricetinae gen. sp. [4],0
Nc1ccc2c(c1)[n+]([O-])c1ccccc1[n+]2[O-],SF,Cricetinae gen. sp. [1],64
same,SF,Cricetinae gen. sp. [2],2
same,SF,Cricetinae gen. sp. [3],19
same,SF,Cricetinae gen. sp. [4],0
Cc1ccc2nc3cc(N)ccc3[n+]([O-])c2c1,SF,Cricetinae gen. sp. [2],100 and 98
same,SF,Cricetinae gen. sp. [4],100
Nc1ccc2nc3cc(C4OCCO4)ccc3nc2c1,SF,Cricetinae gen. sp. [2],100
same,SF,Cricetinae gen. sp. [4],100
Cc1ccc2nc3cc(N)ccc3nc2c1,SF,Cricetinae gen. sp. [2],98
same,SF,Cricetinae gen. sp. [4],100
COc1ccc2c(c1)[n+]([O-])c1ccc(N)cc1[n+]2[O-],SF,Cricetinae gen. sp. [2],87
same,SF,Cricetinae gen. sp. [4],23
Cc1ccc2c(c1)[n+]([O-])c1ccc(N)cc1[n+]2[O-],SF,Cricetinae gen. sp. [2],61
same,SF,Cricetinae gen. sp. [4],11
Nc1ccc2c(c1)[n+]([O-])c1ccc([N+](=O)[O-])cc1[n+]2[O-],SF,Cricetinae gen. sp. [1],58
same,SF,Cricetinae gen. sp. [2],1
same,SF,Cricetinae gen. sp. [3],65
same,SF,Cricetinae gen. sp. [4],2
Nc1ccc2nc3cc(Cl)ccc3nc2c1,SF,Cricetinae gen. sp. [2],0
same,SF,Cricetinae gen. sp. [4],100
